In ChEMBL document CHEMBL2311531, “Synthesis and antioxidant activities of 2-oxo-quinoline-3-carbaldehyde Schiff-base derivatives” (Bioorg Med Chem Lett, 2013):

Assays:
Format in all cases: functional
[1] = Antioxidant activity assessed as DPPH scavenging activity after 30 mins by spectrophotometry
How it was run: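 Sample in DMF at several concentrations added to 0.004% (w/v) DPPH in ethanol, incubated at 37 °C, A517 read after 30 min. Scavenging % = (Acontrol − Atest)/Acontrol × 100, control lacking scavenger. Triplicate; IC50 as concentration scavenging 50% of radicals.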

[2] = Antioxidant activity assessed as hydroxyl radical scavenging activity after 1 hr by spectrophotometry
How it was run: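 Salicylate method: 20 mM sodium salicylate, 1.5 mM FeSO4, sample at various concentrations and 6 mM H2O2 (stock levels) mixed, held 1 h in 37 °C water bath, A510 read against blank. Scavenging % from absorbance with vs without sample; triplicate; IC50 as concentration scavenging 50% of radicals.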

[3] = Antioxidant activity assessed as ABTS radical scavenging activity after 3 mins by spectrophotometry
How it was run: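 ABTS radical cation from 2 mM ABTS stock in PBS pH 7.4 reacted with 70 mM K2S2O8, standing in dark at room temperature 15-16 h; diluted with PBS to A734 0.700 ± 0.030. Sample solutions at several concentrations mixed with radical solution, absorbance read after 3 min at ambient temperature; PBS blank. Triplicate; IC50 as concentration scavenging 50% of radicals.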

[4] = Antioxidant activity assessed as superoxide anion radical scavenging activity after 5 mins by spectrophotometry
How it was run: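 Pyrogallol autoxidation at room temperature: sample in DMF at various concentrations added to 0.05 M Tris-HCl with 30 mM 1,2,3-trihydroxybenzene (stock), 5 min reaction, stopped with 8.0 M HCl (stock), A320 read against blank. Scavenging % from absorbance with vs without sample; triplicate; IC50 as concentration scavenging 50% of radicals.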

Row | IC50 ([1]; read-out: IC50) [µM] | IC50 ([2]; read-out: IC50) [µM] | IC50 [3] [µM] | IC50 ([4]; read-out: IC50) [µM] | IC50 [1] | IC50 [2] | IC50 [4] | SMILES
1 | 439 | 7680 | 1810 | 246 |  |  |  | CCCC/N=C/c1cc2ccccc2[nH]c1=O
2 | 63.2 | 3560 | 43.3 | 379 |  |  |  | CCCC/N=C/c1cc2cc(C)ccc2[nH]c1=O
3 |  | 3140 | 368 | 329 | Not Active |  |  | O=c1[nH]c2ccccc2cc1/C=N/Cc1ccccc1
4 |  | 6920 | 607 | 310 | Not Active |  |  | Cc1ccc2[nH]c(=O)c(/C=N/Cc3ccccc3)cc2c1
5 |  | 3310 | 1210 | 467 | Not Active |  |  | O=c1[nH]c2ccccc2cc1/C=N/CCO
6 | 498 | 4180 | 1190 | 1480 |  |  |  | Cc1ccc2[nH]c(=O)c(/C=N/CCO)cc2c1
7 | 22.8 | 1660 | 11.7 | 237 |  |  |  | O=c1[nH]c2ccccc2cc1/C=N/c1ccccc1O
8 | 26.2 | 1350 | 8.24 | 286 |  |  |  | Cc1ccc2[nH]c(=O)c(/C=N/c3ccccc3O)cc2c1
9 | 92.1 |  | 7.15 | 306 |  | Not Active |  | O=c1[nH]c2ccccc2cc1/C=N/c1ccc(O)cc1
10 | 88.5 |  | 5.24 | 235 |  | Not Active |  | Cc1ccc2[nH]c(=O)c(/C=N/c3ccc(O)cc3)cc2c1
11 | 76.5 | 1000 | 11.8 | 306 |  |  |  | O=c1[nH]c2ccccc2cc1/C=N/Nc1ccccc1
12 | 62.4 | 1470 | 8.47 | 309 |  |  |  | Cc1ccc2[nH]c(=O)c(/C=N/Nc3ccccc3)cc2c1
13 | 170 | 245 | 11.4 |  |  |  | Not Active | O=c1[nH]c2ccccc2cc1/C=N/Nc1ccc([N+](=O)[O-])cc1
14 | 109 | 350 | 8.25 |  |  |  | Not Active | Cc1ccc2[nH]c(=O)c(/C=N/Nc3ccc([N+](=O)[O-])cc3)cc2c1
15 | 190 | 375 | 142 |  |  |  | Not Active | O=c1[nH]c2ccccc2cc1/C=N/Nc1ccc([N+](=O)[O-])cc1[N+](=O)[O-]
16 |  | 749 | 144 |  | Not Active |  | Not Active | Cc1ccc2[nH]c(=O)c(/C=N/Nc3ccc([N+](=O)[O-])cc3[N+](=O)[O-])cc2c1
17 | 266 | 266 | 1610 | 169 |  |  |  | NS(=O)(=O)c1ccc(/N=C/c2cc3ccccc3[nH]c2=O)cc1
18 |  |  | 1200 | 258 | Not Active | Not Active |  | Cc1ccc2[nH]c(=O)c(/C=N/c3ccc(S(N)(=O)=O)cc3)cc2c1
19 | 729 | 365 | 20.6 | 184 |  |  |  | N/N=C/c1cc2ccccc2[nH]c1=O
20 | 641 | 790 | 11.3 | 153 |  |  |  | Cc1ccc2[nH]c(=O)c(/C=N/N)cc2c1
21 | 1660 |  | 438 | 381 |  | Not Active |  | O=C(O)c1ccc(/N=C/c2cc3ccccc3[nH]c2=O)cc1
22 |  |  | 222 | 409 | Not Active | Not Active |  | Cc1ccc2[nH]c(=O)c(/C=N/c3ccc(C(=O)O)cc3)cc2c1
23 | 2850 | 5090 | 485 | 197 |  |  |  | O=C(Cc1ccncc1)N/N=C/c1cc2ccccc2[nH]c1=O
24 | 3580 | 4690 | 882 | 209 |  |  |  | Cc1ccc2[nH]c(=O)c(/C=N/NC(=O)Cc3ccncc3)cc2c1
25 | 1290 | 8730 | 8.91 | 256 |  |  |  | NS(=O)(=O)CC(=O)N/N=C/c1cc2ccccc2[nH]c1=O
26 | 3350 | 5830 | 9.17 | 147 |  |  |  | Cc1ccc2[nH]c(=O)c(/C=N/NC(=O)CS(N)(=O)=O)cc2c1
27 | 118 | 2010 | 31.8 | 463 |  |  |  | O=c1[nH]c2ccccc2cc1/C=N/O
28 | 160 | 1980 | 38.9 | 389 |  |  |  | Cc1ccc2[nH]c(=O)c(/C=N/O)cc2c1
29 | 43.8 | 73.8 | 12.8 | 15.6 |  |  |  | O=C1O[C@H]([C@@H](O)CO)C(O)=C1O [ASCORBIC ACID]
30 | 65.8 | 24700 | 37 | 254 |  |  |  | Cc1cc(C(C)(C)C)c(O)c(C(C)(C)C)c1 [BUTYLATED HYDROXYTOLUENE]
